The values that follow come from ChEMBL document CHEMBL4680142, “Thiazolidine-2,4-dione-based irreversible allosteric IKK-β kinase inhibitors: Optimization into in vivo active anti-inflammatory agents” (Eur J Med Chem, 2020).

Assay [1] concerns Mus musculus. Put plainly: Antiinflammatory activity against LPS-induced sepsis C57BL/6 mouse model assessed as organism survival rate at 5 to 50 mg/kg, po administered 1 hr before LPS stimulation and measured after 16 hrs relative to control. The settings on record: dose 5-50 mg/kg, time 17 hrs. Format: functional. Summed up:
(§1)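 Male C57BL/6 mice (6 or 10 weeks), water only for 24 h beforehand. Compound given orally at 5 or 50 mg/kg 1 h before intraperitoneal injection of LPS (Salmonella enterica serotype enteritidis, 25 mg/kg in PBS); controls received PBS. Survival monitored for 36 h.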

Assay [2] relates to Mus musculus. Put plainly: Antiinflammatory activity against LPS-induced sepsis C57BL/6 mouse model assessed as organism survival rate at 5 to 50 mg/kg, po administered 1 hr before LPS stimulation and measured after 36 hrs relative to control. Format: functional. The settings on record: dose 5-50 mg/kg, time 37 hrs. Summed up:
as §1

Assay [3] concerns RAW264.7. Put plainly: Antiinflammatory activity against mouse RAW264.7 cells assessed as reduction in LPS-induced PGE2 production at 0.1 uM incubated for 1 hr followed by LPS stimulation and measured after 24 hrs by ELISA. Format: functional, cell-based. The following applies: time 25.0 hrs. Summed up: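 RAW 264.7 cells (DMEM, 10% FBS, 37 °C, 5% CO2) plated at 2×10^5 cells/mL and left overnight. Compounds (0.1, 1, 10 µM) or NS-398 given for 1 h, then LPS 10 ng/mL for 24 h. Culture medium assayed by ELISA: competitive colorimetric for PGE2/TNF-α, mouse DuoSet for TNF-α/IL-6. IC50 is the concentration lowering the mediator to 50%.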

The source made the active and inactive calls. The calls are words filed in the database; no cut-off is given here.

As for `CN1CCN(CCCOc2ccc(N3C(=O)S/C(=C\c4ccc(Oc5ccc(C#N)cc5)cc4)C3=O)cc2)CC1`, the Survival in assay [1] stood at 100%; in assay [2] it was 80%. For the same compound, in assay [3], the result was Active.
